Measured values from ChEMBL document CHEMBL1139303, “One-pot synthesis of 5-phenylimino, 5-thieno or 5-oxo-1,2,3-dithiazoles and evaluation of their antimicrobial and antitumor activity” (2009).
In brackets after ≈: the same amount, converted by molar mass. Activity calls are given as the source filed them. The rule behind the calls is not given here.

Columns and labels:
Nakaseomyces glabratus [1] = experiment: Ratio of MFC to MIC against Candida glabrata DSM6425; format: functional
Procedure, shortened: (§1)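 Yeasts pre-grown on yeast extract peptone dextrose medium, 30 °C, 24 h. MIC and MFC by macro-dilution broth method; compounds in DMSO, max 2.13% solvent in cultures. Amphotericin B and fluconazole as references. MFC/MIC ratio computed; ≥4 taken as fungistatic. Triplicate.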

Nakaseomyces glabratus [2] = experiment: Antifungal activity against Candida glabrata DSM6425 after 24 hrs by broth macrodilution method; format: functional; conditions: DSM6425, 24 h; procedure, shortened: as §1
Candida albicans [3] = experiment: Antifungal activity against Candida albicans ATCC 10231 after 24 hrs by broth macrodilution method; format: functional; conditions: ATCC 10231, 24 h; procedure, shortened: as §1
MCF7 = experiment: Antiproliferative activity against human MCF7 cells after 72 hrs by MTT assay; format: functional; conditions: MCF7, 72 h
Procedure, shortened: (§2)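 5000 cells per well added to pre-equilibrated medium at 37 °C; compounds from 10^-3 M DMSO stocks, final 10^-5 M. After 72 h, MTT (5 g/L) for 4 h, formazan dissolved in DMSO, OD 550 nm. % growth inhibition vs 1% DMSO medium (0%) and 10% SDS lysis (100%); mean ± SEM, 24 measures, three independent experiments.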

Bacillus cereus [4] = experiment: Antibacterial activity against Bacillus cereus at 50 ug after 24 hrs by agar diffusion method; format: functional; conditions: for zone of inhibition at 50 µg/disc: read-out: IZ
Procedure, shortened: (§3)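 Bacteria pre-grown 24 h on nutritive agar (tryptone soy agar for E. faecalis, L. inocua) at 37 °C (30 °C for E. faecalis, L. inocua, B. cereus). Agar well diffusion with 50 µg compound in 80% DMSO; 80% DMSO alone as control. Inhibition zone diameter averaged from triplicate, scored 6-9, 9-12, >12 mm.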

Candida albicans [5] = experiment: Antifungal activity against Candida albicans ATCC 10231 at 50 ug after 24 hrs by agar diffusion method; format: functional; conditions: for zone of inhibition at 50 µg/disc: ATCC 10231, 24 h, read-out: IZ
Procedure, shortened: (§4)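 Yeasts grown on yeast extract peptone dextrose medium at 30 °C for 24 h, then agar well diffusion with 50 µg compound in 80% DMSO; 80% DMSO alone as control. Averaged inhibition zone diameter from triplicate, scored 6-9, 9-12 or >12 mm.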

Candida tropicalis [6] = experiment: Antifungal activity against Candida tropicalis DSM 1346 at 50 ug after 24 hrs by agar diffusion method; format: functional; conditions: for zone of inhibition at 50 µg/disc: DSM 1346, 24 h, read-out: IZ; procedure, shortened: as §4
Staphylococcus aureus [7] = experiment: Antibacterial activity against Staphylococcus aureus ATCC 25923 after 24 hrs by broth macrodilution method; format: functional; conditions: ATCC 25923, 24 h
Procedure, shortened: (§5)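 Bacteria pre-grown 24 h on nutritive agar (tryptone soy agar for E. faecalis, L. inocua) at 37 °C (30 °C for E. faecalis, L. inocua, B. cereus). MIC and MBC determined by macro-dilution broth method; MBC = lowest concentration killing 99.99% of inoculum. Compounds in DMSO, max 2.13% solvent in cultures. Triplicate.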

Listeria innocua [8] = experiment: Antibacterial activity against Listeria innocua after 24 hrs by broth macrodilution method; format: functional; procedure, shortened: as §5
Enterococcus faecalis [9] = experiment: Antibacterial activity against Enterococcus faecalis CIP 103214 at 50 ug after 24 hrs by agar diffusion method; format: functional; conditions: for zone of inhibition at 50 µg/disc: CIP 103214, 24 h, read-out: IZ; procedure, shortened: as §3
MDA-MB-231 [10] = experiment: Antiproliferative activity against human MDA-MB-231 cells after 72 hrs by MTT assay; format: functional; conditions: MDA-MB-231, 72 h; procedure, shortened: as §2
Bacillus cereus [11] = experiment: Antibacterial activity against Bacillus cereus after 24 hrs by broth macrodilution method; format: functional; procedure, shortened: as §5
Escherichia coli [12] = experiment: Antibacterial activity against Escherichia coli ATCC 25922 at 50 ug after 24 hrs by agar diffusion method; format: functional; conditions: for zone of inhibition at 50 µg/disc: ATCC 25922, 24 h, read-out: IZ; procedure, shortened: as §3
Nakaseomyces glabratus [13] = experiment: Antifungal activity against Candida glabrata DSM6425 at 50 ug after 24 hrs by agar diffusion method; format: functional; conditions: for zone of inhibition at 50 µg/disc: DSM6425, 24 h, read-out: IZ; procedure, shortened: as §4
Listeria innocua [14] = experiment: Antibacterial activity against Listeria innocua at 50 ug after 24 hrs by agar diffusion method; format: functional; conditions: for zone of inhibition at 50 µg/disc: read-out: IZ; procedure, shortened: as §3
Klebsiella pneumoniae = experiment: Antibacterial activity against Klebsiella pneumoniae CIP 53153 at 50 ug after 24 hrs by agar diffusion method; format: functional, organism-based; procedure, shortened: as §3
MDA-MB-231 [15] = experiment: Antiproliferative activity against human MDA-MB-231 cells at 10 uM after 72 hrs by MTT assay; format: functional; conditions: MDA-MB-231, 72 h; procedure, shortened: as §2
Pseudomonas aeruginosa = experiment: Antibacterial activity against Pseudomonas aeruginosa ATCC 27853 at 50 ug after 24 hrs by agar diffusion method; format: functional, organism-based; procedure, shortened: as §3
Escherichia coli [16] = experiment: Antibacterial activity against Escherichia coli ATCC 25922 after 24 hrs by broth macrodilution method; format: functional; conditions: ATCC 25922, 24 h; procedure, shortened: as §5
Pichia kudriavzevii = experiment: Antifungal activity against Issatchenkia orientalis DSM6128 at 50 ug after 24 hrs by agar diffusion method; format: functional, organism-based; procedure, shortened: as §4
Candida tropicalis [17] = experiment: Antifungal activity against Candida tropicalis DSM 1346 after 24 hrs by broth macrodilution method; format: functional; conditions: DSM 1346, 24 h; procedure, shortened: as §1
Enterococcus faecalis [18] = experiment: Antibacterial activity against Enterococcus faecalis CIP 103214 after 24 hrs by broth macrodilution method; format: functional; conditions: CIP 103214, 24 h; procedure, shortened: as §5
Staphylococcus aureus [19] = experiment: Antibacterial activity against Staphylococcus aureus ATCC 25923 at 50 ug after 24 hrs by agar diffusion method; format: functional; conditions: for zone of inhibition at 50 µg/disc: Staphylococcus aureus, ATCC 25923, 24 h, read-out: IZ; procedure, shortened: as §3
Candida albicans [20] = experiment: Ratio of MFC to MIC against Candida albicans ATCC 10231; format: functional
Procedure, shortened: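 C. albicans ATCC10231 was pre-grown on yeast extract peptone dextrose agar for 24 h at 30 °C. MIC and MFC were determined by broth macro-dilution, with compounds dissolved in DMSO at no more than 2.13% solvent in the liquid culture. Each endpoint was measured in triplicate, and the MFC was divided by the MIC to give the ratio.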

Candida tropicalis [21] = experiment: Ratio of MFC to MIC against Candida tropicalis DSM 1346; format: functional; procedure, shortened: as §1

| SMILES | Ratio (Nakaseomyces glabratus [1]) | MFC (Nakaseomyces glabratus [2]) [µg/mL] | MIC (Nakaseomyces glabratus [2]) [µg/mL] | MFC (Candida albicans [3]) [µg/mL] | MIC (Candida albicans [3]) [µg/mL] | GI50 (MCF7) [µM] | zone of inhibition at 50 µg/disc (Bacillus cereus [4]) [mm] | MBC (Staphylococcus aureus [7]) [µg/mL] | MIC (Staphylococcus aureus [7]) [µg/mL] | GI50 (MDA-MB-231 [10]) [µM] | MBC (Bacillus cereus [11]) [µg/mL] | MIC (Bacillus cereus [11]) [µg/mL] | Activity (Klebsiella pneumoniae) | inhibition at 10 µM (MDA-MB-231 [15]) [%] | Activity (Pseudomonas aeruginosa) | Activity (Pichia kudriavzevii) | MFC (Candida tropicalis [17]) [µg/mL] | MIC (Candida tropicalis [17]) [µg/mL] | Activity (Enterococcus faecalis [9]) | Activity (Listeria innocua [14]) | other results |
| --- | --- | --- | --- | --- | --- | --- | --- | --- | --- | --- | --- | --- | --- | --- | --- | --- | --- | --- | --- | --- | --- |
| CCOC(=O)c1nssc1=S | 1.5 | 48 (≈ 232 µM) | 32 (≈ 154 µM) | > 48 | 48 (≈ 232 µM) | > 10 | 9 | > 48 | 48 (≈ 232 µM) | > 10 | > 48 | > 48 | inactive | 0 | inactive | inactive | > 48 | 48 (≈ 232 µM) | – | – | zone of inhibition at 50 µg/disc (Candida albicans [5]): > 12 mm; zone of inhibition at 50 µg/disc (Candida tropicalis [6]): 6 mm; MBC (Listeria innocua [8]): > 48 µg/mL; MIC (Listeria innocua [8]): 32 µg/mL (≈ 154 µM); zone of inhibition at 50 µg/disc (Enterococcus faecalis [9]): 9 mm; zone of inhibition at 50 µg/disc (Escherichia coli [12]): 9 mm; zone of inhibition at 50 µg/disc (Nakaseomyces glabratus [13]): 6 mm; zone of inhibition at 50 µg/disc (Listeria innocua [14]): 6 mm; MBC (Escherichia coli [16]): > 48 µg/mL; MIC (Escherichia coli [16]): > 48 µg/mL; MBC (Enterococcus faecalis [18]): > 48 µg/mL; MIC (Enterococcus faecalis [18]): > 48 µg/mL; Activity (Staphylococcus aureus [19]): 12 mm |
| OC(Cn1cncn1)(Cn1cncn1)c1ccc(F)cc1F [FLUCONAZOLE] | >32 | > 128 | 4 (≈ 13.1 µM) | > 128 | 2 (≈ 6.53 µM) | – | – | – | – | – | – | – | – | – | – | – | > 128 | 4 (≈ 13.1 µM) | – | – | Ratio (Candida albicans [20]): >64; Ratio (Candida tropicalis [21]): >32 |
| Cc1nssc1=S | – | – | – | – | – | > 10 | – | > 48 | 48 (≈ 322 µM) | > 10 | – | – | inactive | 0 | inactive | inactive | – | – | inactive | inactive | Activity (Bacillus cereus [4]): inactive; Activity (Candida albicans [5]): inactive; Activity (Candida tropicalis [6]): inactive; Activity (Escherichia coli [12]): inactive; Activity (Nakaseomyces glabratus [13]): inactive; zone of inhibition at 50 µg/disc (Staphylococcus aureus [19]): 6 mm |
| S=c1ssnc1-c1ccccn1 | 6 | 48 (≈ 226 µM) | 8 (≈ 37.7 µM) | > 48 | 32 (≈ 151 µM) | > 10 | 9 | > 48 | 48 (≈ 226 µM) | > 10 | > 48 | > 48 | inactive | 0 | inactive | inactive | 48 (≈ 226 µM) | 32 (≈ 151 µM) | – | – | zone of inhibition at 50 µg/disc (Candida albicans [5]): > 12 mm; Ratio (Candida tropicalis [21]): 1.5; zone of inhibition at 50 µg/disc (Candida tropicalis [6]): 9 mm; MBC (Listeria innocua [8]): > 48 µg/mL; MIC (Listeria innocua [8]): 16 µg/mL (≈ 75.4 µM); zone of inhibition at 50 µg/disc (Enterococcus faecalis [9]): > 12 mm; zone of inhibition at 50 µg/disc (Escherichia coli [12]): 6 mm; zone of inhibition at 50 µg/disc (Nakaseomyces glabratus [13]): 9 mm; zone of inhibition at 50 µg/disc (Listeria innocua [14]): 9 mm; MBC (Escherichia coli [16]): > 48 µg/mL; MIC (Escherichia coli [16]): > 48 µg/mL; MBC (Enterococcus faecalis [18]): > 48 µg/mL; MIC (Enterococcus faecalis [18]): 48 µg/mL (≈ 226 µM); zone of inhibition at 50 µg/disc (Staphylococcus aureus [19]): 12 mm |
| S=c1ssnc1-c1ccccc1 | – | – | – | – | – | > 10 | 9 | > 48 | 32 (≈ 151 µM) | > 10 | > 48 | > 48 | inactive | 0 | inactive | inactive | – | – | inactive | inactive | Activity (Candida albicans [5]): inactive; Activity (Candida tropicalis [6]): inactive; Activity (Escherichia coli [12]): inactive; Activity (Nakaseomyces glabratus [13]): inactive; zone of inhibition at 50 µg/disc (Staphylococcus aureus [19]): 12 mm |
| CCOC(=O)c1nss/c1=N\c1ccccc1 | 1.5 | 48 (≈ 180 µM) | 32 (≈ 120 µM) | > 48 | 48 (≈ 180 µM) | > 10 | 6 | > 48 | 48 (≈ 180 µM) | > 10 | > 48 | 48 (≈ 180 µM) | inactive | 0 | inactive | inactive | > 48 | 32 (≈ 120 µM) | inactive | inactive | zone of inhibition at 50 µg/disc (Candida albicans [5]): > 12 mm; zone of inhibition at 50 µg/disc (Candida tropicalis [6]): 9 mm; Activity (Escherichia coli [12]): inactive; zone of inhibition at 50 µg/disc (Nakaseomyces glabratus [13]): 9 mm; zone of inhibition at 50 µg/disc (Staphylococcus aureus [19]): 6 mm |
| O=c1ssnc1-c1ccccc1 | – | – | – | – | – | > 10 | – | – | – | > 10 | – | – | inactive | 0 | inactive | inactive | – | – | inactive | inactive | Activity (Bacillus cereus [4]): inactive; Activity (Candida albicans [5]): inactive; Activity (Candida tropicalis [6]): inactive; zone of inhibition at 50 µg/disc (Escherichia coli [12]): 6 mm; Activity (Nakaseomyces glabratus [13]): inactive; MBC (Escherichia coli [16]): > 48 µg/mL; MIC (Escherichia coli [16]): > 48 µg/mL; Activity (Staphylococcus aureus [19]): inactive |
